Measured values: ChEMBL document CHEMBL2021883, “Amino acid, dipeptide and pseudodipeptide conjugates of ring-substituted 8-aminoquinolines: synthesis and evaluation of anti-infective, β-haematin inhibition and cytotoxic activities” (Eur J Med Chem, 2012)
pIC50: −log10 of the molar value. Converted amounts (≈) assume the structure as drawn. The source made the active and inactive calls. Unless noted, no cut-off for these calls is given here.

Legend:
[1] = system: Candida albicans; test: Antifungal activity against Candida albicans; assay type: functional, organism-based
Summary of the method: (§1)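 Yeasts and A. fumigatus were tested by broth microdilution following the NCCLS antifungal standards. The highest test concentration was 20.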

[2] = system: Mycobacterium intracellulare; test: Antimicrobial activity against Mycobacterium intracellulare ATCC 23068 at 20 ug/ml by Franzblau method; assay type: functional, organism-based
[3] = system: Plasmodium falciparum; test: Antimalarial activity against chloroquine-resistant Plasmodium falciparum W2 assessed as plasmodial LDH activity; assay type: functional, organism-based
[4] = system: Plasmodium berghei; test: Antimalarial activity against Plasmodium berghei blood-schizont in mouse malaria model assessed as elimination of parasitemia at 100 mg/kg, po for 4 days for 4 days measured after 7 days; assay type: functional, organism-based; design: dose 100 mg/kg
Summary of the method: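 P. berghei-infected mice, 6 per group, received compound orally once daily for 4 days at 10, 25, 50 or 100 mg/kg/day. "Active" meant all treated animals were parasitaemia-negative up to D+7. "Curative" meant complete parasite elimination with survival to D+60. Outcomes were recorded as cured/total.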

[5] = system: Mycobacterium intracellulare; test: Bactericidal activity against Mycobacterium intracellulare ATCC 23068 at 20 ug/ml by Franzblau method; assay type: functional, organism-based
[6] = system: Staphylococcus aureus; test: Antimicrobial activity against methicillin-resistant Staphylococcus aureus ATCC 43300 by CLSI method; assay type: functional, organism-based
[7] = system: Aspergillus fumigatus; test: Antifungal activity against Aspergillus fumigatus; assay type: functional, organism-based; summary of the method: as §1
[8] = system: Leishmania donovani; test: Antileishmanial activity against Leishmania donovani promastigote by Alamar Blue assay; assay type: functional, organism-based
[9] = system: Pseudomonas aeruginosa; test: Antimicrobial activity against Pseudomonas aeruginosa ATCC 27853 by CLSI method; assay type: functional, organism-based
Summary of the method: (§2)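 Antibacterial testing used CLSI/NCCLS broth dilution for aerobically growing bacteria, with 20 as the highest test concentration.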

[10] = system: Cryptococcus neoformans; test: Antifungal activity against Cryptococcus neoformans; assay type: functional, organism-based; summary of the method: as §1
[11] = system: Escherichia coli; test: Antimicrobial activity against Escherichia coli ATCC 35218 at 20 ug/ml by CLSI method; assay type: functional, organism-based; summary of the method: as §2
[12] = system: Mycobacterium intracellulare; test: Antimicrobial activity against Mycobacterium intracellulare ATCC 23068 by Franzblau method; assay type: functional, organism-based
[13] = Inhibition of beta-hematin formation; assay type: functional
[14] = system: Escherichia coli; test: Antimicrobial activity against Escherichia coli ATCC 35218 by CLSI method; assay type: functional, organism-based
[15] = Selectivity index, ratio of IC50 for african green monkey Vero cells to IC50 for chloroquine-resistant Plasmodium falciparum W2; assay type: toxicity, cell-based; settings: Vero cells versus Plasmodium falciparum W2, read-out: Ratio IC50
[16] = system: Escherichia coli; test: Bactericidal activity against Escherichia coli ATCC 35218 at 20 ug/ml by CLSI method; assay type: functional, organism-based; summary of the method: as §2
[17] = Selectivity index, ratio of IC50 for african green monkey Vero cells to IC50 for chloroquine-sensitive Plasmodium falciparum D6; assay type: toxicity, cell-based; settings: Vero cells versus Plasmodium falciparum D6, read-out: Ratio IC50
[18] = system: Plasmodium falciparum; test: Antimalarial activity against chloroquine-sensitive Plasmodium falciparum D6 assessed as plasmodial LDH activity; assay type: functional, organism-based
[19] = system: Vero; test: Cytotoxicity against african green monkey Vero cells upto 23.8 […] by neutral dye assay; assay type: cell-based, Chlorocebus sabaeus
Summary of the method: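 Vero monkey kidney cells were exposed to compound up to a highest concentration of 23.8, with viability read by neutral red uptake.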

[20] = system: Candida albicans; test: Fungicidal activity against Candida albicans at 20 ug/ml; assay type: functional, organism-based
Summary of the method: (§3)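 Broth dilution antifungal testing followed the NCCLS reference method for yeasts, with 20 as the highest test concentration. MIC was the lowest concentration with no detectable growth. MFC was the lowest concentration killing the organism.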

[21] = system: Candida albicans; test: Antifungal activity against Candida albicans at 20 ug/ml; assay type: functional, organism-based; summary of the method: as §3
[22] = system: Plasmodium berghei; test: Antimalarial activity against Plasmodium berghei blood-schizont in mouse malaria model assessed as elimination of parasitemia at 100 mg/kg, po for 4 days for 4 days measured after 4 days; assay type: functional, organism-based; design: dose 100 mg/kg
[23] = system: Staphylococcus aureus; test: Antimicrobial activity against Staphylococcus aureus ATCC 29213 by CLSI method; assay type: functional, organism-based
[24] = system: Nakaseomyces glabratus; test: Antifungal activity against Candida glabrata; assay type: functional, organism-based; summary of the method: as §1
[25] = Plasmodium falciparum, W2, read-out: IC50
[26] = Leishmania donovani, read-out: IC50
[27] = Plasmodium falciparum, D6, read-out: IC50

Compound | IC50 [3, 25] [µg/mL] | Activity [4] | Activity [7] | IC90 ([8]; Leishmania donovani) [µg/mL] | IC50 [8, 26] [µg/mL] | Activity [9] | IC50 [10] [µg/mL] | MFC [10] [µg/mL] | MIC [10] [µg/mL] | Activity [12] | pIC50 [13] | Activity [14] | selectivity ratio [15] | selectivity ratio [17] | IC50 [18, 27] [µg/mL] | IC50 [19] | Activity [20] | Activity [21] | Activity [6] | Activity [23] | also measured
COc1cc(NC(C)CCCNC(=O)[C@H](CCCNC(=N)N)NC(=O)[C@@H](N)CCCNC(=N)N)c2nc(C(C)(C)C)ccc2c1 (stereo partly specified) | 0.82 (≈ 1.31 µM) | Active | inactive | 31 (≈ 49.4 µM) | 9 (≈ 14.3 µM) | inactive | 2.5 (≈ 3.98 µM) | 5 (≈ 7.96 µM) | 5 (≈ 7.96 µM) | inactive | 4.28 | inactive | > 29 | > 24.5 | 0.97 (≈ 1.54 µM) | Non-toxic | inactive | – | – | – | IC50 [1]: 15 µg/mL (≈ 23.9 µM); MIC [1]: 20 µg/mL (≈ 31.9 µM); Activity [2]: inactive; Activity [5]: inactive; IC50 [6]: 7 µg/mL (≈ 11.1 µM); MBC [6]: 20 µg/mL (≈ 31.9 µM); MIC [6]: 10 µg/mL (≈ 15.9 µM); Activity [11]: inactive; Activity [16]: inactive
COc1cc(NC(C)CCCNC(=O)[C@H](CCCN)NC(=O)[C@@H](N)CCCN)c2nc(C(C)(C)C)ccc2c1 (stereo partly specified) | 2 (≈ 3.68 µM) | inactive | inactive | – | 20 (≈ 36.8 µM) | inactive | 3.5 (≈ 6.44 µM) | 5 (≈ 9.2 µM) | 5 (≈ 9.2 µM) | inactive | 4.07 | inactive | > 11.9 | > 9.5 | 2.5 (≈ 4.6 µM) | Non-toxic | inactive | inactive | inactive | inactive | IC90 [8]: inactive; Activity [22]: inactive
COc1cc(NC(C)CCCNC(=O)CC[C@H](NC(=O)[C@@H](N)CCCNC(=N)N)C(=O)O)c2nc(C(C)(C)C)ccc2c1 (stereo partly specified) | 2 (≈ 3.33 µM) | inactive | inactive | – | – | inactive | 15 (≈ 25 µM) | 20 (≈ 33.3 µM) | 20 (≈ 33.3 µM) | inactive | 4.02 | inactive | > 11.9 | > 10.3 | 2.3 (≈ 3.83 µM) | Non-toxic | inactive | inactive | inactive | inactive | IC50 [8]: Not Active; IC90 [8]: inactive; Activity [22]: inactive
COc1cc(NC(C)CCCNC(=O)[C@H](CCCCN)NC(=O)[C@@H](N)CCCCN)c2nc(C(C)(C)C)ccc2c1 (stereo partly specified) | 0.4 (≈ 0.7 µM) | Active | inactive | 39 (≈ 68.2 µM) | 19 (≈ 33.2 µM) | inactive | 3.5 (≈ 6.12 µM) | 5 (≈ 8.74 µM) | 5 (≈ 8.74 µM) | inactive | 4.14 | inactive | > 59.5 | > 37.7 | 0.63 (≈ 1.1 µM) | Non-toxic | inactive | inactive | inactive | inactive | –
COc1cc(NC(C)CCCNC(=O)C[C@H](NC(=O)[C@@H](N)CCCN)C(=O)O)c2nc(C(C)(C)C)ccc2c1 (stereo partly specified) | 3 (≈ 5.51 µM) | – | inactive | 36 (≈ 66.1 µM) | 20 (≈ 36.7 µM) | inactive | 4 (≈ 7.34 µM) | 20 (≈ 36.7 µM) | 20 (≈ 36.7 µM) | inactive | 4.40 | inactive | > 7.9 | > 8.8 | 2.7 (≈ 4.96 µM) | Non-toxic | – | – | inactive | inactive | IC50 [1]: 15 µg/mL (≈ 27.5 µM); MFC [1]: 20 µg/mL (≈ 36.7 µM); MIC [1]: 20 µg/mL (≈ 36.7 µM)
C[C@@H]1[C@H](O)[C@@H](C)/C=C/C=C/C=C/C=C/C=C/C=C/C=C/[C@H](O[C@@H]2O[C@H](C)[C@@H](O)[C@H](N)[C@@H]2O)C[C@@H]2O[C@](O)(C[C@@H](O)C[C@@H](O)[C@H](O)CC[C@@H](O)C[C@@H](O)CC(=O)O[C@H]1C)C[C@H](O)[C@H]2C(=O)O [AMPHOTERICIN B] | – | – | – | 0.35 (≈ 0.379 µM) | – | – | – | 1.5 (≈ 1.62 µM) | – | – | – | – | – | – | – | – | – | – | – | – | MIC [1]: 0.63 µg/mL (≈ 0.682 µM); MFC [24]: 0.625 µg/mL (≈ 0.676 µM); MIC [24]: 0.31 µg/mL (≈ 0.335 µM)
COc1cc(NC(C)CCCNC(=O)[C@@H](CCCCN)NC(=O)[C@H](N)CCCCN)c2nc(C(C)(C)C)ccc2c1 (stereo partly specified) | 2.8 (≈ 4.9 µM) | inactive | inactive | – | – | inactive | 6.5 (≈ 11.4 µM) | 10 (≈ 17.5 µM) | 10 (≈ 17.5 µM) | inactive | < 3.00 | inactive | > 8.5 | > 5 | 4.76 (≈ 8.32 µM) | Non-toxic | inactive | inactive | inactive | inactive | IC50 [8]: Not Active; IC90 [8]: inactive; Activity [22]: inactive
COc1cc(NC(C)CCCNC(=O)C[C@@H](NC(=O)[C@H](N)CCCNC(=N)N)C(=O)O)c2nc(C(C)(C)C)ccc2c1 (stereo partly specified) | 2.6 (≈ 4.43 µM) | Active | – | – | – | inactive | – | – | – | inactive | 3.90 | inactive | > 9.1 | > 13.2 | 1.8 (≈ 3.07 µM) | Non-toxic | – | – | inactive | inactive | IC50 [8]: Not Active; IC90 [8]: inactive
COc1cc(NC(C)CCCNC(=O)[C@H](CCCN)NC(=O)[C@@H](N)CCCN)c2ncccc2c1 (stereo partly specified) | – | Active | inactive | 20 (≈ 41 µM) | 4 (≈ 8.2 µM) | inactive | 5.5 (≈ 11.3 µM) | 20 (≈ 41 µM) | 10 (≈ 20.5 µM) | inactive | < 3.00 | inactive | – | – | – | Non-toxic | inactive | inactive | inactive | inactive | IC50 [3]: Not Active; IC50 [18]: Not Active
